Test results from ChEMBL document CHEMBL5724801, “EUbOPEN Chemogenomics Library - Multiplex” (2024).
“And” between values parts separate entries of the source, which are not always exact repeats. Equal entries are not always repeated.

Key:
[1] = system: U2OS; test: Multiplex assay against U2OS; assay type: toxicity, cell-based; conditions: human
Method in brief: (§1)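 Cells were classed with CellPathfinder machine-learning gating, first as Hoechst high-intensity objects or normal cells, then (normal cells) as healthy, pyknosed or fragmented nuclei, and finally (pyknosed cells) as mitotic or apoptotic. Staining of live cells at seeding used Hoechst33342, BioTracker Green Microtubule Cytoskeleton Dye, MitoTracker Red and Annexin V Alexa Fluor 680, with imaging on a CQ1 microscope at 37°C and 5% CO2 after compound addition. Tubulin, mitochondrial-mass and membrane-permeability phenotypes are per cents of healthy-nucleus cells.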

[2] = system: HEK-293T; test: Multiplex assay against HEK293T; assay type: toxicity, cell-based; conditions: human; method in brief: as §1
[3] = 24 h, 1 µM, compound concentration 1 uM
[4] = 24 h, 10 µM, compound concentration 10 uM
[5] = 48 h, 1 µM, compound concentration 1 uM
[6] = 48 h, 10 µM, compound concentration 10 uM
[7] = 12 h, 1 µM, compound concentration 1 uM
[8] = 12 h, 10 µM, compound concentration 10 uM

COc1c(Nc2ccc(S(C)(=O)=O)nc2C)ncnc1OC1CCN(C(=O)OC(C)C)CC1 [ADP-597]
Total Cell Count [1, 3]: 239 and 129
Population Apoptotic (%) [1, 4]: 88% and 83%
Population Fragmented Nuclei (%) [1, 4]: 30% and 11%
Population Healthy Nuclei (%) [1, 4]: 61% and 80%
Population Hoechst High Intensity Objects (%) [1, 4]: 6% and 5%
Population Membrane Permeable-Phenotype (%) [1, 4]: 8% and 6%
Population Mitochondria Different-Phenotype (%) [1, 4]: 2% and 4%
Population Mitotic Cells (%) [1, 4]: 12% and 16%
Population Normal (%) [1, 4]: 93% and 94%
Population Pyknosed Nuclei (%) [1, 4]: 8%
Population Tubulin-Different-Phenotype (%) [1, 4]: 4% and 1%
Total Cell Count [1, 4]: 305 and 155
Population Apoptotic (%) [1, 5]: 80% and 81%
Population Fragmented Nuclei (%) [1, 5]: 19% and 20%
Population Healthy Nuclei (%) [1, 5]: 72% and 67%
Population Hoechst High Intensity Objects (%) [1, 5]: 2%
Population Membrane Permeable-Phenotype (%) [1, 5]: 6% and 5%
Population Mitochondria Different-Phenotype (%) [1, 5]: 5% and 4%
Population Mitotic Cells (%) [1, 5]: 19% and 18%
Population Normal (%) [1, 5]: 97%
Population Pyknosed Nuclei (%) [1, 5]: 7% and 12%
Population Tubulin-Different-Phenotype (%) [1, 5]: 2%
Total Cell Count [1, 5]: 339 and 185
Population Apoptotic (%) [1, 6]: 79% and 92%
Population Fragmented Nuclei (%) [1, 6]: 24% and 10%
Population Healthy Nuclei (%) [1, 6]: 62% and 77%
Population Hoechst High Intensity Objects (%) [1, 6]: 6% and 3%
Population Membrane Permeable-Phenotype (%) [1, 6]: 6% and 4%
Population Mitochondria Different-Phenotype (%) [1, 6]: 4% and 0%
Population Mitotic Cells (%) [1, 6]: 20% and 8%
Population Normal (%) [1, 6]: 93% and 96%
Population Pyknosed Nuclei (%) [1, 6]: 13% and 11%
Population Tubulin-Different-Phenotype (%) [1, 6]: 2%
Total Cell Count [1, 6]: 356 and 223
Population Apoptotic (%) [2, 7]: 29% and 38%
Population Fragmented Nuclei (%) [2, 7]: 5% and 4%
Population Healthy Nuclei (%) [2, 7]: 78% and 80%
Population Hoechst High Intensity Objects (%) [2, 7]: 6% and 3%
Population Membrane Permeable-Phenotype (%) [2, 7]: 0%
Population Mitochondria Different-Phenotype (%) [2, 7]: 47% and 62%
Population Mitotic Cells (%) [2, 7]: 70% and 62%
Population Normal (%) [2, 7]: 93% and 96%
Population Pyknosed Nuclei (%) [2, 7]: 16% and 14%
Population Tubulin-Different-Phenotype (%) [2, 7]: 36% and 25%
Total Cell Count [2, 7]: 430 and 347
Population Apoptotic (%) [2, 8]: 47%
Population Fragmented Nuclei (%) [2, 8]: 7%
Population Healthy Nuclei (%) [2, 8]: 75% and 72%
Population Membrane Permeable-Phenotype (%) [2, 8]: 0%
Population Mitochondria Different-Phenotype (%) [2, 8]: 70% and 71%
Population Mitotic Cells (%) [2, 8]: 52%
Population Normal (%) [2, 8]: 91% and 74%
Population Pyknosed Nuclei (%) [2, 8]: 17% and 20%
Population Tubulin-Different-Phenotype (%) [2, 8]: 44% and 36%
Total Cell Count [2, 8]: 302 and 238
Population Apoptotic (%) [2, 3]: 23% and 30%
Population Fragmented Nuclei (%) [2, 3]: 7% and 6%
Population Healthy Nuclei (%) [2, 3]: 81% and 84%
Population Hoechst High Intensity Objects (%) [2, 3]: 2% and 3%
Population Membrane Permeable-Phenotype (%) [2, 3]: 0% and 1%
Population Mitochondria Different-Phenotype (%) [2, 3]: 20% and 34%
Population Mitotic Cells (%) [2, 3]: 76% and 69%
Population Normal (%) [2, 3]: 97% and 96%
Population Pyknosed Nuclei (%) [2, 3]: 11% and 9%
Population Tubulin-Different-Phenotype (%) [2, 3]: 16% and 15%
Total Cell Count [2, 3]: 587 and 447
Population Apoptotic (%) [2, 4]: 44% and 63%
Population Fragmented Nuclei (%) [2, 4]: 9% and 11%
Population Healthy Nuclei (%) [2, 4]: 74% and 71%
Population Hoechst High Intensity Objects (%) [2, 4]: 7% and 21%
Population Membrane Permeable-Phenotype (%) [2, 4]: 0%
Population Mitochondria Different-Phenotype (%) [2, 4]: 58% and 54%
Population Mitotic Cells (%) [2, 4]: 55% and 36%
Population Normal (%) [2, 4]: 92% and 78%
Population Pyknosed Nuclei (%) [2, 4]: 15% and 17%
Population Tubulin-Different-Phenotype (%) [2, 4]: 38% and 25%
Total Cell Count [2, 4]: 355 and 300
Population Apoptotic (%) [2, 5]: 25% and 36%
Population Fragmented Nuclei (%) [2, 5]: 13%
Population Healthy Nuclei (%) [2, 5]: 78% and 77%
Population Hoechst High Intensity Objects (%) [2, 5]: 2% and 5%
Population Membrane Permeable-Phenotype (%) [2, 5]: 0% and 1%
Population Mitochondria Different-Phenotype (%) [2, 5]: 18% and 23%
Population Mitotic Cells (%) [2, 5]: 75% and 63%
Population Normal (%) [2, 5]: 97% and 94%
Population Pyknosed Nuclei (%) [2, 5]: 8% and 9%
Population Tubulin-Different-Phenotype (%) [2, 5]: 13% and 14%
Total Cell Count [2, 5]: 924 and 590
Population Apoptotic (%) [2, 6]: 35% and 43%
Population Fragmented Nuclei (%) [2, 6]: 15% and 13%
Population Healthy Nuclei (%) [2, 6]: 73%
Population Hoechst High Intensity Objects (%) [2, 6]: 4% and 10%
Population Membrane Permeable-Phenotype (%) [2, 6]: 0%
Population Mitochondria Different-Phenotype (%) [2, 6]: 38% and 32%
Population Mitotic Cells (%) [2, 6]: 64% and 56%
Population Normal (%) [2, 6]: 95% and 89%
Population Pyknosed Nuclei (%) [2, 6]: 11% and 12%
Population Tubulin-Different-Phenotype (%) [2, 6]: 23% and 18%
Total Cell Count [2, 6]: 494 and 392
